# Assays:
# Assay type in all cases: functional
# Klebsiella pneumoniae [1] = assay: Antibacterial activity against beta-lactamase-positive ESBL-positive Klebsiella pneumoniae E475 incubated up to 7 days by agar dilution method; conditions: E475, 168 h
# Klebsiella pneumoniae [2] = assay: Antibacterial activity against beta-lactamase-positive ESBL-negative Klebsiella pneumoniae E481 incubated up to 7 days by agar dilution method; conditions: E481, 168 h
# Klebsiella pneumoniae [3] = assay: Antibacterial activity against beta-lactamase-negative Klebsiella pneumoniae E417 incubated up to 7 days by agar dilution method; conditions: E417, 168 h
# Summary of the method: (§1)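 MIC by CLSI agar dilution, with quality-control strains in each run. Beta-lactamase status was set by 30 μg cefazolin Kirby-Bauer disk diffusion. ESBL status was set by cefotaxime and ceftazidime disks (30 μg) with and without clavulanic acid (10 μg).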
# Klebsiella pneumoniae [4] = assay: Antibacterial activity against beta-lactamase-positive ESBL-positive Klebsiella pneumoniae E457 incubated up to 7 days by agar dilution method; conditions: E457, 168 h; summary of the method: as §1
# Escherichia coli [5] = assay: Antibacterial activity against beta-lactamase-negative Escherichia coli E348 incubated up to 7 days by agar dilution method; conditions: E348, 168 h
# Escherichia coli [6] = assay: Antibacterial activity against beta-lactamase-negative Escherichia coli E350 […] by agar dilution method
# Escherichia coli [7] = assay: Antibacterial activity against beta-lactamase-positive ESBL-negative Escherichia coli E415 incubated up to 7 days by agar dilution method; conditions: E415, 168 h; summary of the method: as §1
# Escherichia coli [8] = assay: Antibacterial activity against beta-lactamase-positive ESBL-positive Escherichia coli E446 incubated up to 7 days by agar dilution method; conditions: E446, 168 h; summary of the method: as §1
# Escherichia coli [9] = assay: Antibacterial activity against beta-lactamase-positive ESBL-positive Escherichia coli E450 incubated up to 7 days by agar dilution method; conditions: E450, 168 h; summary of the method: as §1
# Klebsiella pneumoniae [10] = assay: Antibacterial activity against beta-lactamase-negative Klebsiella pneumoniae E357 incubated up to 7 days by agar dilution method; conditions: E357, 168 h
# Klebsiella pneumoniae [11] = assay: Antibacterial activity against beta-lactamase-negative Klebsiella pneumoniae E358 incubated up to 7 days by agar dilution method; conditions: E358, 168 h
# Klebsiella pneumoniae [12] = assay: Antibacterial activity against beta-lactamase-negative Klebsiella pneumoniae E360 incubated up to 7 days by agar dilution method; conditions: E360, 168 h
# Klebsiella pneumoniae [13] = assay: Antibacterial activity against beta-lactamase-negative Klebsiella pneumoniae E361 incubated up to 7 days by agar dilution method; conditions: E361, 168 h
# Klebsiella pneumoniae [14] = assay: Antibacterial activity against beta-lactamase-negative Klebsiella pneumoniae E362 assessed as mutant prevention concentration after overnight incubation
# Klebsiella pneumoniae [15] = assay: Antibacterial activity against beta-lactamase-positive ESBL-positive Klebsiella pneumoniae E476 assessed as mutant prevention concentration after overnight incubation
# Summary of the method: (§2)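 Overnight growth on blood trypticase soy agar (35°C, air) was resuspended in 0.9% saline and counted on drug-free Mueller-Hinton agar. […] Colonies were retested by agar dilution to confirm mutants. MPC was the lowest concentration preventing resistant-mutant growth.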
# Klebsiella pneumoniae [16] = assay: Antibacterial activity against beta-lactamase-positive ESBL-negative Klebsiella pneumoniae E472 assessed as mutant prevention concentration after overnight incubation; summary of the method: as §2
# Klebsiella pneumoniae [17] = assay: Antibacterial activity against beta-lactamase-positive ESBL-negative Klebsiella pneumoniae E477 assessed as mutant prevention concentration after overnight incubation; summary of the method: as §2
# Klebsiella pneumoniae [18] = assay: Antibacterial activity against beta-lactamase-positive ESBL-positive Klebsiella pneumoniae E453 assessed as mutant prevention concentration after overnight incubation; summary of the method: as §2
# Escherichia coli [19] = assay: Antibacterial activity against beta-lactamase-negative Escherichia coli E344 assessed as mutant prevention concentration after overnight incubation
# Escherichia coli [20] = assay: Antibacterial activity against beta-lactamase-negative Escherichia coli E346 assessed as mutant prevention concentration after overnight incubation
# Escherichia coli [21] = assay: Antibacterial activity against beta-lactamase-negative Escherichia coli E348 assessed as mutant prevention concentration after overnight incubation
# Escherichia coli [22] = assay: Antibacterial activity against beta-lactamase-positive ESBL-negative Escherichia coli E415 assessed as mutant prevention concentration after overnight incubation; summary of the method: as §2
# Escherichia coli [23] = assay: Antibacterial activity against beta-lactamase-positive ESBL-positive Escherichia coli E446 assessed as mutant prevention concentration after overnight incubation; summary of the method: as §2
# Escherichia coli [24] = assay: Antibacterial activity against beta-lactamase-positive ESBL-positive Escherichia coli E450 assessed as mutant prevention concentration after overnight incubation; summary of the method: as §2
# Escherichia coli [25] = assay: Antibacterial activity against beta-lactamase-positive ESBL-positive Escherichia coli E452 assessed as mutant prevention concentration after overnight incubation; summary of the method: as §2
# Escherichia coli [26] = assay: Antibacterial activity against beta-lactamase-positive ESBL-positive Escherichia coli E456 assessed as mutant prevention concentration after overnight incubation; summary of the method: as §2
# Escherichia coli [27] = assay: Antibacterial activity against beta-lactamase-positive ESBL-positive Escherichia coli E465 assessed as mutant prevention concentration after overnight incubation; summary of the method: as §2
# Escherichia coli [28] = assay: Antibacterial activity against beta-lactamase-positive ESBL-negative Escherichia coli E483 assessed as mutant prevention concentration after overnight incubation; summary of the method: as §2
# Klebsiella pneumoniae [29] = assay: Antibacterial activity against beta-lactamase-negative Klebsiella pneumoniae E359 assessed as mutant prevention concentration after overnight incubation
# Klebsiella pneumoniae [30] = assay: Antibacterial activity against beta-lactamase-negative Klebsiella pneumoniae E361 assessed as mutant prevention concentration after overnight incubation
# Acinetobacter baumannii [31] = assay: Antibacterial activity against Acinetobacter baumannii A931 assessed as mutant prevention concentration after overnight incubation
# Acinetobacter baumannii [32] = assay: Antibacterial activity against Acinetobacter baumannii A897 assessed as mutant prevention concentration after overnight incubation
# Acinetobacter baumannii [33] = assay: Antibacterial activity against Acinetobacter baumannii A901 assessed as mutant prevention concentration after overnight incubation
# Acinetobacter baumannii [34] = assay: Antibacterial activity against Acinetobacter baumannii A903 assessed as mutant prevention concentration after overnight incubation
# Pseudomonas aeruginosa [35] = assay: Antibacterial activity against Pseudomonas aeruginosa P373 assessed as mutant prevention concentration after overnight incubation
# Pseudomonas aeruginosa [36] = assay: Antibacterial activity against Pseudomonas aeruginosa P319 assessed as mutant prevention concentration after overnight incubation
# Pseudomonas aeruginosa [37] = assay: Antibacterial activity against Pseudomonas aeruginosa P323 assessed as mutant prevention concentration after overnight incubation
# Pseudomonas aeruginosa [38] = assay: Antibacterial activity against Pseudomonas aeruginosa P337 assessed as mutant prevention concentration after overnight incubation
# Pseudomonas aeruginosa [39] = assay: Antibacterial activity against Pseudomonas aeruginosa P328 assessed as mutant prevention concentration after overnight incubation
# Pseudomonas aeruginosa [40] = assay: Antibacterial activity against Pseudomonas aeruginosa P370 assessed as mutant prevention concentration after overnight incubation
# Pseudomonas aeruginosa [41] = assay: Antibacterial activity against Pseudomonas aeruginosa P341 assessed as mutant prevention concentration after overnight incubation
# Pseudomonas aeruginosa [42] = assay: Antibacterial activity against Pseudomonas aeruginosa P358 assessed as mutant prevention concentration after overnight incubation
# Pseudomonas aeruginosa [43] = assay: Antibacterial activity against Pseudomonas aeruginosa P376 assessed as mutant prevention concentration after overnight incubation
# Pseudomonas aeruginosa [44] = assay: Antibacterial activity against Pseudomonas aeruginosa P326 assessed as mutant prevention concentration after overnight incubation
# Acinetobacter baumannii [45] = assay: Antibacterial activity against Acinetobacter baumannii A850 assessed as mutant prevention concentration after overnight incubation
# Acinetobacter baumannii [46] = assay: Antibacterial activity against Acinetobacter baumannii A851 assessed as mutant prevention concentration after overnight incubation
# Acinetobacter baumannii [47] = assay: Antibacterial activity against Acinetobacter baumannii A912 assessed as mutant prevention concentration after overnight incubation
smiles,measurement,setting,value
C[C@@H](O)[C@H]1C(=O)N2C(C(=O)O)=C(S[C@@H]3CN[C@H](C(=O)Nc4cccc(C(=O)O)c4)C3)[C@H](C)[C@H]12,MIC,Klebsiella pneumoniae [1],8 µg/mL
same,MIC,Klebsiella pneumoniae [2],4 µg/mL
same,MIC,Klebsiella pneumoniae [3],0.008 µg/mL
same,MIC,Klebsiella pneumoniae [4],0.03 µg/mL
same,MIC,Escherichia coli [5],0.008 µg/mL
same,MIC,Escherichia coli [6],0.016 µg/mL
same,MIC,Escherichia coli [7],0.125 µg/mL
same,MIC,Escherichia coli [8],0.25 µg/mL
same,MIC,Escherichia coli [9],0.03 µg/mL
same,MIC,Klebsiella pneumoniae [10],0.008 µg/mL
same,MIC,Klebsiella pneumoniae [11],0.008 µg/mL
same,MIC,Klebsiella pneumoniae [12],0.008 µg/mL
same,MIC,Klebsiella pneumoniae [13],0.016 µg/mL
same,MPC,Klebsiella pneumoniae [14],0.06 µg/mL
same,MPC,Klebsiella pneumoniae [15],32 µg/mL
same,MPC,Klebsiella pneumoniae [16],64 µg/mL
same,MPC,Klebsiella pneumoniae [17],32 µg/mL
same,MPC,Klebsiella pneumoniae [18],1 µg/mL
same,MPC,Escherichia coli [19],0.03 µg/mL
same,MPC,Escherichia coli [20],0.03 µg/mL
same,MPC,Escherichia coli [21],0.03 µg/mL
same,MPC,Escherichia coli [22],0.5 µg/mL
same,MPC,Escherichia coli [23],1 µg/mL
same,MPC,Escherichia coli [24],1 µg/mL
same,MPC,Escherichia coli [25],0.25 µg/mL
same,MPC,Escherichia coli [26],2 µg/mL
same,MPC,Escherichia coli [27],8 µg/mL
same,MPC,Escherichia coli [28],64 µg/mL
same,MPC,Klebsiella pneumoniae [29],0.03 µg/mL
same,MPC,Klebsiella pneumoniae [30],0.06 µg/mL
C[C@@H](O)[C@H]1C(=O)N2C(C(=O)O)=C(S[C@@H]3CN[C@H](CNS(N)(=O)=O)C3)[C@H](C)[C@H]12 [DORIPENEM],MIC,Klebsiella pneumoniae [1],2 µg/mL
same,MIC,Klebsiella pneumoniae [2],2 µg/mL
same,MIC,Klebsiella pneumoniae [3],0.06 µg/mL
same,MIC,Klebsiella pneumoniae [4],0.06 µg/mL
same,MIC,Escherichia coli [5],0.03 µg/mL
same,MIC,Escherichia coli [6],0.06 µg/mL
same,MIC,Escherichia coli [7],0.03 µg/mL
same,MIC,Escherichia coli [8],0.06 µg/mL
same,MIC,Escherichia coli [9],0.03 µg/mL
same,MIC,Klebsiella pneumoniae [10],0.06 µg/mL
same,MIC,Klebsiella pneumoniae [11],0.06 µg/mL
same,MIC,Klebsiella pneumoniae [12],0.06 µg/mL
same,MIC,Klebsiella pneumoniae [13],0.06 µg/mL
same,MPC,Acinetobacter baumannii [31],2 µg/mL
same,MPC,Acinetobacter baumannii [32],1 µg/mL
same,MPC,Acinetobacter baumannii [33],8 µg/mL
same,MPC,Acinetobacter baumannii [34],4 µg/mL
same,MPC,Klebsiella pneumoniae [14],0.125 µg/mL
same,MPC,Klebsiella pneumoniae [15],8 µg/mL
same,MPC,Klebsiella pneumoniae [16],64 µg/mL
same,MPC,Klebsiella pneumoniae [17],>64 µg/mL
same,MPC,Klebsiella pneumoniae [18],0.125 µg/mL
same,MPC,Pseudomonas aeruginosa [35],>4 µg/mL
same,MPC,Pseudomonas aeruginosa [36],8 µg/mL
same,MPC,Pseudomonas aeruginosa [37],4 µg/mL
same,MPC,Pseudomonas aeruginosa [38],8 µg/mL
same,MPC,Pseudomonas aeruginosa [39],4 µg/mL
same,MPC,Pseudomonas aeruginosa [40],4 µg/mL
same,MPC,Pseudomonas aeruginosa [41],8 µg/mL
same,MPC,Pseudomonas aeruginosa [42],64 µg/mL
same,MPC,Pseudomonas aeruginosa [43],16 µg/mL
same,MPC,Pseudomonas aeruginosa [44],16 µg/mL
same,MPC,Acinetobacter baumannii [45],8 µg/mL
same,MPC,Acinetobacter baumannii [46],16 µg/mL
same,MPC,Acinetobacter baumannii [47],8 µg/mL
same,MPC,Escherichia coli [19],0.06 µg/mL
same,MPC,Escherichia coli [20],0.06 µg/mL
same,MPC,Escherichia coli [21],0.06 µg/mL
same,MPC,Escherichia coli [22],0.06 µg/mL
same,MPC,Escherichia coli [23],0.125 µg/mL
same,MPC,Escherichia coli [24],0.125 µg/mL
same,MPC,Escherichia coli [25],0.125 µg/mL
same,MPC,Escherichia coli [26],0.25 µg/mL
same,MPC,Escherichia coli [27],0.5 µg/mL
same,MPC,Escherichia coli [28],2 µg/mL
same,MPC,Klebsiella pneumoniae [29],0.125 µg/mL
same,MPC,Klebsiella pneumoniae [30],0.125 µg/mL
C[C@@H](O)[C@H]1C(=O)N2C(C(=O)O)=C(SCCNC=N)C[C@H]12 [IMIPENEM ANHYDROUS],MPC,Acinetobacter baumannii [31],1 µg/mL
same,MPC,Acinetobacter baumannii [32],1 µg/mL
same,MPC,Acinetobacter baumannii [33],8 µg/mL
same,MPC,Acinetobacter baumannii [34],1 µg/mL
same,MPC,Klebsiella pneumoniae [14],1 µg/mL
same,MPC,Klebsiella pneumoniae [15],>16 µg/mL
same,MPC,Klebsiella pneumoniae [16],32 µg/mL
same,MPC,Klebsiella pneumoniae [17],32 µg/mL
same,MPC,Klebsiella pneumoniae [18],0.5 µg/mL
same,MPC,Pseudomonas aeruginosa [35],32 µg/mL
same,MPC,Pseudomonas aeruginosa [36],32 µg/mL
same,MPC,Pseudomonas aeruginosa [37],64 µg/mL
same,MPC,Pseudomonas aeruginosa [38],16 µg/mL
same,MPC,Pseudomonas aeruginosa [39],32 µg/mL
same,MPC,Pseudomonas aeruginosa [40],16 µg/mL
same,MPC,Pseudomonas aeruginosa [41],32 µg/mL
same,MPC,Pseudomonas aeruginosa [42],128 µg/mL
same,MPC,Pseudomonas aeruginosa [43],64 µg/mL
same,MPC,Pseudomonas aeruginosa [44],32 µg/mL
same,MPC,Acinetobacter baumannii [45],8 µg/mL
same,MPC,Acinetobacter baumannii [46],8 µg/mL
same,MPC,Acinetobacter baumannii [47],4 µg/mL
same,MPC,Escherichia coli [19],0.5 µg/mL
same,MPC,Escherichia coli [20],0.5 µg/mL
same,MPC,Escherichia coli [21],0.5 µg/mL
same,MPC,Escherichia coli [22],0.5 µg/mL
same,MPC,Escherichia coli [23],2 µg/mL
same,MPC,Escherichia coli [24],0.5 µg/mL
same,MPC,Escherichia coli [25],0.5 µg/mL
same,MPC,Escherichia coli [26],1 µg/mL
same,MPC,Escherichia coli [27],0.5 µg/mL
same,MPC,Escherichia coli [28],4 µg/mL
same,MPC,Klebsiella pneumoniae [29],1 µg/mL
same,MPC,Klebsiella pneumoniae [30],1 µg/mL

# Reference: ChEMBL document CHEMBL1255475, “Mutant prevention concentrations of four carbapenems against gram-negative rods” (2010)
